Data published in ChEMBL document CHEMBL3271970, “Radiopharmaceuticals. 16. Halogenated dopamine analogs. Synthesis and radiolabeling of 6-iododopamine and tissue distribution studies in animals” (J Med Chem, 1976).

Experiments:
Liver [1] = assay: Biodistribution in liver of mouse assessed per organ at 8 to 11 x 10^-8 mol, iv measured after 30 mins; assay type: ADME, organism-based; conditions: in vivo, 0.5 h
Method in brief: (§1)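 [131I]- or [123I]-6-iododopamine in water or saline, used within 30 min of preparation. Injected iv at 8-11 × 10^-8 mol/mouse. Mice killed by ether overdose at 5-240 min; 3-10 mice per time point. Tissue radioactivity expressed as % dose/organ ± SD.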

Mus musculus [2] = assay: Biodistribution in adrenal gland of mouse assessed per organ at 8 to 11 x 10^-8 mol, iv measured after 120 mins; assay type: ADME, organism-based; conditions: in vivo, 2 h; method in brief: as §1
Liver [3] = assay: Biodistribution in liver of mouse assessed per organ at 8 to 11 x 10^-8 mol, iv measured after 60 mins; assay type: ADME, organism-based; conditions: in vivo, 1 h; method in brief: as §1
Kidney [4] = assay: Biodistribution in kidney of mouse assessed per organ at 8 to 11 x 10^-8 mol, iv measured after 60 mins; assay type: ADME, organism-based; conditions: in vivo, 1 h; method in brief: as §1
[5] = Biodistribution in adrenal medulla of mongrel dog assessed per organ at 1.29 x 10^-6 mol, iv measured after 2 hrs; assay type: ADME, organism-based, Canis lupus familiaris; conditions: in vivo
Method in brief: (§2)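 Radioiodinated ([123I] or [131I]) 6-iododopamine in water or saline, used within 30 min of preparation. Given iv at 1.29 × 10^-6 mol/dog; one dog per time point, killed at 2 or 24 h. Large organs counted as three samples and averaged; adrenals and thyroid taken intact and counted. Expressed as % dose/organ.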

Kidney [6] = assay: Biodistribution in kidney of mouse assessed per organ at 8 to 11 x 10^-8 mol, iv measured after 240 mins; assay type: ADME, organism-based; conditions: in vivo, 4 h; method in brief: as §1
[7] = Biodistribution in adrenal cortex of mongrel dog assessed per organ at 1.29 x 10^-6 mol, iv measured after 2 hrs; assay type: ADME, organism-based, Canis lupus familiaris; conditions: in vivo; method in brief: as §2
Mus musculus [8] = assay: Biodistribution in thyroid gland of mouse assessed per organ at 8 to 11 x 10^-8 mol, iv measured after 5 mins; assay type: ADME, organism-based; conditions: in vivo
Method in brief: (§3)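 Tracer labelled with either 123I or 131I, in water or saline, used within 30 min of preparation. Mice dosed iv at 8-11 × 10^-8 mol/mouse and killed by ether overdose. Organs counted as % dose/organ ± SD, n = 3-10 mice per time point.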

Liver [9] = assay: Biodistribution in liver of mouse assessed per organ at 8 to 11 x 10^-8 mol, iv measured after 5 mins; assay type: ADME, organism-based; conditions: in vivo; method in brief: as §1
Liver [10] = assay: Biodistribution in liver of mongrel dog assessed per organ at 1.29 x 10^-6 mol, iv measured after 24 hrs; assay type: ADME, organism-based, Canis lupus familiaris; conditions: in vivo; method in brief: as §2
[11] = Biodistribution in thyroid gland of mongrel dog assessed per organ at 1.29 x 10^-6 mol, iv measured after 24 hrs; assay type: ADME, organism-based, Canis lupus familiaris; conditions: in vivo
Method in brief: (§4)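 Radioiodine-labelled tracer given at 1.29 × 10^-6 mol/dog. One dog per time point, killed at 2 or 24 h. Thyroids and other small organs were taken intact and counted. Large organs were sampled three times and averaged. Result given as % dose/organ.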

Mus musculus [12] = assay: Biodistribution in adrenal gland of mouse assessed per organ at 8 to 11 x 10^-8 mol, iv measured after 15 mins; assay type: ADME, organism-based; conditions: in vivo, 0.25 h; method in brief: as §1
Mus musculus [13] = assay: Biodistribution in adrenal gland of mouse assessed per organ at 8 to 11 x 10^-8 mol, iv measured after 5 mins; assay type: ADME, organism-based; conditions: in vivo; method in brief: as §1
Kidney [14] = assay: Biodistribution in kidney of mouse assessed per organ at 8 to 11 x 10^-8 mol, iv measured after 30 mins; assay type: ADME, organism-based; conditions: in vivo, 0.5 h; method in brief: as §1
Mus musculus [15] = assay: Biodistribution in adrenal gland of mouse assessed per organ at 8 to 11 x 10^-8 mol, iv measured after 60 mins; assay type: ADME, organism-based; conditions: in vivo, 1 h; method in brief: as §1
[16] = Biodistribution in thyroid gland of mongrel dog assessed per organ at 1.29 x 10^-6 mol, iv measured after 2 hrs; assay type: ADME, organism-based, Canis lupus familiaris; conditions: in vivo; method in brief: as §4
Liver [17] = assay: Biodistribution in liver of mouse assessed per organ at 8 to 11 x 10^-8 mol, iv measured after 15 mins; assay type: ADME, organism-based; conditions: in vivo, 0.25 h; method in brief: as §1
Mus musculus [18] = assay: Biodistribution in thyroid gland of mouse assessed per organ at 8 to 11 x 10^-8 mol, iv measured after 30 mins; assay type: ADME, organism-based; conditions: in vivo, 0.5 h; method in brief: as §3
Kidney [19] = assay: Biodistribution in kidney of mouse assessed per organ at 8 to 11 x 10^-8 mol, iv measured after 15 mins; assay type: ADME, organism-based; conditions: in vivo, 0.25 h; method in brief: as §1
Mus musculus [20] = assay: Biodistribution in thyroid gland of mouse assessed per organ at 8 to 11 x 10^-8 mol, iv measured after 120 mins; assay type: ADME, organism-based; conditions: in vivo, 2 h; method in brief: as §3
Kidney [21] = assay: Biodistribution in kidney of mouse assessed per organ at 8 to 11 x 10^-8 mol, iv measured after 120 mins; assay type: ADME, organism-based; conditions: in vivo, 2 h; method in brief: as §1
Liver [22] = assay: Biodistribution in liver of mongrel dog assessed per organ at 1.29 x 10^-6 mol, iv measured after 2 hrs; assay type: ADME, organism-based, Canis lupus familiaris; conditions: in vivo; method in brief: as §2
Mus musculus [23] = assay: Biodistribution in thyroid gland of mouse assessed per organ at 8 to 11 x 10^-8 mol, iv measured after 15 mins; assay type: ADME, organism-based; conditions: in vivo, 0.25 h; method in brief: as §3
Mus musculus [24] = assay: Biodistribution in thyroid gland of mouse assessed per organ at 8 to 11 x 10^-8 mol, iv measured after 240 mins; assay type: ADME, organism-based; conditions: in vivo, 4 h; method in brief: as §3
Mus musculus [25] = assay: Biodistribution in adrenal gland of mouse assessed per organ at 8 to 11 x 10^-8 mol, iv measured after 30 mins; assay type: ADME, organism-based; conditions: in vivo, 0.5 h; method in brief: as §1
Mus musculus [26] = assay: Biodistribution in adrenal gland of mouse assessed per organ at 8 to 11 x 10^-8 mol, iv measured after 240 mins; assay type: ADME, organism-based; conditions: in vivo, 4 h; method in brief: as §1
Liver [27] = assay: Biodistribution in liver of mouse assessed per organ at 8 to 11 x 10^-8 mol, iv measured after 120 mins; assay type: ADME, organism-based; conditions: in vivo, 2 h; method in brief: as §1
Mus musculus [28] = assay: Biodistribution in thyroid gland of mouse assessed per organ at 8 to 11 x 10^-8 mol, iv measured after 60 mins; assay type: ADME, organism-based; conditions: in vivo, 1 h; method in brief: as §3
Kidney [29] = assay: Biodistribution in kidney of mouse assessed per organ at 8 to 11 x 10^-8 mol, iv measured after 5 mins; assay type: ADME, organism-based; conditions: in vivo; method in brief: as §1
[30] = Biodistribution in kidney of mongrel dog assessed per organ at 1.29 x 10^-6 mol, iv measured after 2 hrs; assay type: ADME, organism-based, Canis lupus familiaris; conditions: in vivo; method in brief: as §2
[31] = Biodistribution in kidney of mongrel dog assessed per organ at 1.29 x 10^-6 mol, iv measured after 24 hrs; assay type: ADME, organism-based, Canis lupus familiaris; conditions: in vivo; method in brief: as §2
[32] = Biodistribution in adrenal medulla of mongrel dog assessed per organ at 1.29 x 10^-6 mol, iv measured after 24 hrs; assay type: ADME, organism-based, Canis lupus familiaris; conditions: in vivo; method in brief: as §2
[33] = Biodistribution in adrenal cortex of mongrel dog assessed per organ at 1.29 x 10^-6 mol, iv measured after 24 hrs; assay type: ADME, organism-based, Canis lupus familiaris; conditions: in vivo; method in brief: as §2
Liver [34] = assay: Biodistribution in liver of mouse assessed per organ at 8 to 11 x 10^-8 mol, iv measured after 240 mins; assay type: ADME, organism-based; conditions: in vivo, 4 h; method in brief: as §1

## Br.NCCc1cc(O)c(O)cc1[123I]
Liver [1]
  Drug uptake: 2.4 %ID
Mus musculus [2]
  Drug uptake: 0.02 %ID
Liver [3]
  Drug uptake: 1.04 %ID
Kidney [4]
  Drug uptake: 1 %ID
[5]
  Drug uptake: 0.0062 %ID
Kidney [6]
  Drug uptake: 0.79 %ID
[7]
  Drug uptake: 0.0092 %ID
Mus musculus [8]
  Drug uptake: 0.094 %ID
Liver [9]
  Drug uptake: 7.1 %ID
Liver [10]
  Drug uptake: 0.48 %ID
[11]
  Drug uptake: 0.48 %ID
Mus musculus [12]
  Drug uptake: 0.015 %ID
Mus musculus [13]
  Drug uptake: 0.03 %ID
Kidney [14]
  Drug uptake: 1.69 %ID
Mus musculus [15]
  Drug uptake: 0.0087 %ID
[16]
  Drug uptake: 0.026 %ID
Liver [17]
  Drug uptake: 3.64 %ID
Mus musculus [18]
  Drug uptake: 0.084 %ID
Kidney [19]
  Drug uptake: 3.44 %ID
Mus musculus [20]
  Drug uptake: 0.176 %ID
Kidney [21]
  Drug uptake: 0.78 %ID
Liver [22]
  Drug uptake: 2.24 %ID
Mus musculus [23]
  Drug uptake: 0.067 %ID
Mus musculus [24]
  Drug uptake: 0.158 %ID
Mus musculus [25]
  Drug uptake: 0.014 %ID
Mus musculus [26]
  Drug uptake: 0.012 %ID
Liver [27]
  Drug uptake: 0.84 %ID
Mus musculus [28]
  Drug uptake: 0.066 %ID
Kidney [29]
  Drug uptake: 8.03 %ID
[30]
  Drug uptake: 0.77 %ID
[31]
  Drug uptake: 0.075 %ID
[32]
  Drug uptake: 0.0021 %ID
[33]
  Drug uptake: 0.0104 %ID
Liver [34]
  Drug uptake: 0.94 %ID
